2 compounds from BindingDB's records for doi:10.1021/np070447m (2008) can be followed below.

The target of one experiment is Angiopoietin-1 receptor (Homo sapiens, UniProt Q02763). In words: Inhibition of recombinant TIE2.
In experiment [1] the target is Hepatocyte growth factor receptor (Homo sapiens, UniProt P08581). In words: Inhibition of recombinant MET.
The target of another experiment is Focal adhesion kinase 1 (Homo sapiens, UniProt Q05397). In words: Inhibition of recombinant FAK.
The target in experiment [2] is T1, Receptor-type tyrosine-protein kinase FLT3 (Homo sapiens, UniProt P36888).
T1 sequence (P36888 whole entry): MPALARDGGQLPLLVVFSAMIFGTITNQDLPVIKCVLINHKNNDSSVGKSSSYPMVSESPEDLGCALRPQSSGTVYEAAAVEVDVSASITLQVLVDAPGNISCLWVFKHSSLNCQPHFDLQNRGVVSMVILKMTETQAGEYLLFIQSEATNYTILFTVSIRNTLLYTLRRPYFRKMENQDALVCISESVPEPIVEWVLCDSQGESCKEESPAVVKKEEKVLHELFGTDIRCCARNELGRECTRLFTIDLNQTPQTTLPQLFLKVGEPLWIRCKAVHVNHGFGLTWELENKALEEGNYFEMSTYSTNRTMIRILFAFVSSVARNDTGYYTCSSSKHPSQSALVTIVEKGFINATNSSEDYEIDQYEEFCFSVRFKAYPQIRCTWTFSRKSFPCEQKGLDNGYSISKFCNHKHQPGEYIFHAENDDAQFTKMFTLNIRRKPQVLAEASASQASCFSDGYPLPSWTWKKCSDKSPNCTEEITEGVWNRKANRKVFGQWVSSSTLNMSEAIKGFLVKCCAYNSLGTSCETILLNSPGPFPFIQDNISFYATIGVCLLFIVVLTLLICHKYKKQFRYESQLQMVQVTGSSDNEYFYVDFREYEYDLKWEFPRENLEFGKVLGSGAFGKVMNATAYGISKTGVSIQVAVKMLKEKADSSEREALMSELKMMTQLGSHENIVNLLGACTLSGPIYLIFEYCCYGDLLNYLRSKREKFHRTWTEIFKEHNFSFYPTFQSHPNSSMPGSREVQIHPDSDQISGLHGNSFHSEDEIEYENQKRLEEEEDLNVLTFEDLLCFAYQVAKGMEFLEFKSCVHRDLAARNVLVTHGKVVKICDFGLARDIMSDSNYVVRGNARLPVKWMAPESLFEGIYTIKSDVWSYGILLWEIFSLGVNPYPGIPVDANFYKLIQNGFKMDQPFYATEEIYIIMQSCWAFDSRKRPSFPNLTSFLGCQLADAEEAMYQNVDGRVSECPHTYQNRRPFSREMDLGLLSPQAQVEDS
Nature of the experiment: Inhibition of recombinant FLT3. Put shortly: (§1)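 Purified recombinant kinase, 50 µL reaction. 1 µM [γ-33P]-ATP with substrate; compound added in 10% DMSO. Tested over several concentrations; IC50 in g/mL.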

In a further experiment the target is Insulin receptor (Homo sapiens, UniProt P06213). Nature of the experiment: Inhibition of recombinant INSR.
Experiment [3] has as its target Vascular endothelial growth factor receptor 2 (Homo sapiens, UniProt P35968). In words: Inhibition of recombinant VEGFR2. The method, boiled down: as §1
Experiment [4] concerns the target Vascular endothelial growth factor receptor 3 (Homo sapiens, UniProt P35916). Nature of the experiment: Inhibition of recombinant VEGFR3. The method, boiled down: as §1
The target in experiment [5] is Platelet-derived growth factor receptor beta (Homo sapiens, UniProt P09619). Nature of the experiment: Inhibition of recombinant PDGFRbeta.
In a further experiment the target is Aurora kinase B (Homo sapiens, UniProt Q96GD4). In words: Inhibition of recombinant Aurora B. The method, boiled down: as §1
Sequence of Aurora kinase B (Q96GD4 whole entry): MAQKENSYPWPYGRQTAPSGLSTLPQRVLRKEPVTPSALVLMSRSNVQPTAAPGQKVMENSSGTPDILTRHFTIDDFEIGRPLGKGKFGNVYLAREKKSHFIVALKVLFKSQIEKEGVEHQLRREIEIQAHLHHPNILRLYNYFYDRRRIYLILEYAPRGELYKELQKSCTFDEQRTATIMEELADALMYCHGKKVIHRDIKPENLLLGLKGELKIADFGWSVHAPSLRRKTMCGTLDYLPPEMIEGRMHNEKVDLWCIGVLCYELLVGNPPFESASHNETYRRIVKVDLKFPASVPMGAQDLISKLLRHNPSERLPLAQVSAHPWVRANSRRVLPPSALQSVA
In experiment [6] the target is Serine/threonine-protein kinase B-raf (Homo sapiens, UniProt P15056, V600E). Nature of the experiment: Inhibition of recombinant B-RAF-V600E mutant. Put shortly:
as §1

In experiment [7] the target is Cyclin-dependent kinase 4/G1/S-specific cyclin-D1 (Homo sapiens, UniProt P11802). In words: Inhibition of recombinant CDK4/CycD1.
Sequence of Cyclin-dependent kinase 4/G1/S-specific cyclin-D1 (P11802 whole entry): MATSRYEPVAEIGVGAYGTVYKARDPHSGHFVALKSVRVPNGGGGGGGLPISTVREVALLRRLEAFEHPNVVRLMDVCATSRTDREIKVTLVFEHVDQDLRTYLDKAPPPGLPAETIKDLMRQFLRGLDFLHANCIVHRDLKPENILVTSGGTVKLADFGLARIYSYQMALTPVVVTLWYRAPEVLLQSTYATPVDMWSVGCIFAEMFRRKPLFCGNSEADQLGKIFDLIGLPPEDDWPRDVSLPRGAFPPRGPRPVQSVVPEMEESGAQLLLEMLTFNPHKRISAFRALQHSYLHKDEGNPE
Sequence of Cyclin-dependent kinase 4/G1/S-specific cyclin-D1 (P24385 whole entry, further chain): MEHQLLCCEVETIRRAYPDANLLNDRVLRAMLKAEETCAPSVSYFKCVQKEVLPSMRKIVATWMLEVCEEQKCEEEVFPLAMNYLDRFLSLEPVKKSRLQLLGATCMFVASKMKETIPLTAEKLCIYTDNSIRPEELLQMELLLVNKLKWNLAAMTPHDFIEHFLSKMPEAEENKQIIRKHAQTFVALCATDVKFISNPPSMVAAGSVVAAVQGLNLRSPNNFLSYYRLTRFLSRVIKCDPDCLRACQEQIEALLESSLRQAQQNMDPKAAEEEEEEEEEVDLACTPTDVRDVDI
For experiment [8], the target named is T2, NUAK family SNF1-like kinase 1 (Homo sapiens, UniProt O60285).
T2 sequence (O60285 whole entry): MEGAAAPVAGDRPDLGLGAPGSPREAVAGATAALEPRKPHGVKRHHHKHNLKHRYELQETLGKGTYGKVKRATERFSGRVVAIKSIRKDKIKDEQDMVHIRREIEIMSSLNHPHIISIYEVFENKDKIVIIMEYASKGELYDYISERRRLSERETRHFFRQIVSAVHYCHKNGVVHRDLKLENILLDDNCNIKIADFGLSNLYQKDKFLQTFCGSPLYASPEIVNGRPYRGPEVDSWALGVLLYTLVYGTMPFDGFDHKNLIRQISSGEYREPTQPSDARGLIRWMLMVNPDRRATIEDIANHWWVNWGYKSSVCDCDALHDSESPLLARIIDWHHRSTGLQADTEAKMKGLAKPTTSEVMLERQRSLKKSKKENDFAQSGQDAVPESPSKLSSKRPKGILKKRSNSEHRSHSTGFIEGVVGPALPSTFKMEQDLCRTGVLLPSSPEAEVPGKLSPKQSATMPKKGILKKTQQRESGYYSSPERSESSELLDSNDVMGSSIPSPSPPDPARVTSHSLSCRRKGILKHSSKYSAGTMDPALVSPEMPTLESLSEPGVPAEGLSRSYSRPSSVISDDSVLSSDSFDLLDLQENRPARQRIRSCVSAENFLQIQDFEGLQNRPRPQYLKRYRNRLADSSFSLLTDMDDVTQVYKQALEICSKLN
In words: Inhibition of recombinant ARK5.

The target in the next experiment is T3, Aurora kinase A (Homo sapiens, UniProt O14965).
T3 sequence (O14965 whole entry): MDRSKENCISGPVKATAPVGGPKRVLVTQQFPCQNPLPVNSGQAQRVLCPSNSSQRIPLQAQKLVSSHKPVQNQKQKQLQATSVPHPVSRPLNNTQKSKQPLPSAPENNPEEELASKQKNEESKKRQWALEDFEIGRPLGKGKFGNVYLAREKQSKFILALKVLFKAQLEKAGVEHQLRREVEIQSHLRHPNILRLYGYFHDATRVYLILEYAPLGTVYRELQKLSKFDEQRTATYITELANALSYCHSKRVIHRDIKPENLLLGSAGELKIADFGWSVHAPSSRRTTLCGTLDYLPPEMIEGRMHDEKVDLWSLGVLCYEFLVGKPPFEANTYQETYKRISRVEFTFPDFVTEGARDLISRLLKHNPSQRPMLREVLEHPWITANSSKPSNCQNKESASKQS
In words: Inhibition of recombinant Aurora A. The method, boiled down:
as §1

Sequence of Focal adhesion kinase 1 (Q05397 whole entry): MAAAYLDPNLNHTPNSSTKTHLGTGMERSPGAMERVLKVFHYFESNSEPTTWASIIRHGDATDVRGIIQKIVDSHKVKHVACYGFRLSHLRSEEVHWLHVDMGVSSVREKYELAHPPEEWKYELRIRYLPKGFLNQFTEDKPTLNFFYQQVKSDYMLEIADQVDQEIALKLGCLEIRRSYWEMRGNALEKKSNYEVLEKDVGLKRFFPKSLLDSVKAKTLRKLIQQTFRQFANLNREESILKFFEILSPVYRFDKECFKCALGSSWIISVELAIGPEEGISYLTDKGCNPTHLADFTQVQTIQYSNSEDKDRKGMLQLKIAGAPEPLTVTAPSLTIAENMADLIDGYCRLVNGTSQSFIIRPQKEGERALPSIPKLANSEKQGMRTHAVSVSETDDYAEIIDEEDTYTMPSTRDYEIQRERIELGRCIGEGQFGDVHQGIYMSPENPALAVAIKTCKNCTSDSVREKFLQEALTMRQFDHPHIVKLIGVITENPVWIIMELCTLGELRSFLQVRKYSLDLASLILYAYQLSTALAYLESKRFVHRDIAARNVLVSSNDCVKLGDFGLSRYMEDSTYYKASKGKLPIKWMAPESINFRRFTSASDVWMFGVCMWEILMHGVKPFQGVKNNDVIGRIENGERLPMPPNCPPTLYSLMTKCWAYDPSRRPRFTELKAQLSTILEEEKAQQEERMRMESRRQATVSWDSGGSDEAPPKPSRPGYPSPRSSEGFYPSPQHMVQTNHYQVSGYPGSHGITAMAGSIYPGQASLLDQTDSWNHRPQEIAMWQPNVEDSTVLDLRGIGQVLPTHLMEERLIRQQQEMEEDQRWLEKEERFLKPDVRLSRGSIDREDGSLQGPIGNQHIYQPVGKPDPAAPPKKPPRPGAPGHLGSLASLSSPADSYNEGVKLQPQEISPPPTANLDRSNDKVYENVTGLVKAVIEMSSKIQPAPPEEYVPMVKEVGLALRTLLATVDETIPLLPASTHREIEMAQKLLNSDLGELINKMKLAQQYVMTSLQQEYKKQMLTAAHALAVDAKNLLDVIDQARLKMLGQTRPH
Sequence of Vascular endothelial growth factor receptor 3 (P35916 whole entry): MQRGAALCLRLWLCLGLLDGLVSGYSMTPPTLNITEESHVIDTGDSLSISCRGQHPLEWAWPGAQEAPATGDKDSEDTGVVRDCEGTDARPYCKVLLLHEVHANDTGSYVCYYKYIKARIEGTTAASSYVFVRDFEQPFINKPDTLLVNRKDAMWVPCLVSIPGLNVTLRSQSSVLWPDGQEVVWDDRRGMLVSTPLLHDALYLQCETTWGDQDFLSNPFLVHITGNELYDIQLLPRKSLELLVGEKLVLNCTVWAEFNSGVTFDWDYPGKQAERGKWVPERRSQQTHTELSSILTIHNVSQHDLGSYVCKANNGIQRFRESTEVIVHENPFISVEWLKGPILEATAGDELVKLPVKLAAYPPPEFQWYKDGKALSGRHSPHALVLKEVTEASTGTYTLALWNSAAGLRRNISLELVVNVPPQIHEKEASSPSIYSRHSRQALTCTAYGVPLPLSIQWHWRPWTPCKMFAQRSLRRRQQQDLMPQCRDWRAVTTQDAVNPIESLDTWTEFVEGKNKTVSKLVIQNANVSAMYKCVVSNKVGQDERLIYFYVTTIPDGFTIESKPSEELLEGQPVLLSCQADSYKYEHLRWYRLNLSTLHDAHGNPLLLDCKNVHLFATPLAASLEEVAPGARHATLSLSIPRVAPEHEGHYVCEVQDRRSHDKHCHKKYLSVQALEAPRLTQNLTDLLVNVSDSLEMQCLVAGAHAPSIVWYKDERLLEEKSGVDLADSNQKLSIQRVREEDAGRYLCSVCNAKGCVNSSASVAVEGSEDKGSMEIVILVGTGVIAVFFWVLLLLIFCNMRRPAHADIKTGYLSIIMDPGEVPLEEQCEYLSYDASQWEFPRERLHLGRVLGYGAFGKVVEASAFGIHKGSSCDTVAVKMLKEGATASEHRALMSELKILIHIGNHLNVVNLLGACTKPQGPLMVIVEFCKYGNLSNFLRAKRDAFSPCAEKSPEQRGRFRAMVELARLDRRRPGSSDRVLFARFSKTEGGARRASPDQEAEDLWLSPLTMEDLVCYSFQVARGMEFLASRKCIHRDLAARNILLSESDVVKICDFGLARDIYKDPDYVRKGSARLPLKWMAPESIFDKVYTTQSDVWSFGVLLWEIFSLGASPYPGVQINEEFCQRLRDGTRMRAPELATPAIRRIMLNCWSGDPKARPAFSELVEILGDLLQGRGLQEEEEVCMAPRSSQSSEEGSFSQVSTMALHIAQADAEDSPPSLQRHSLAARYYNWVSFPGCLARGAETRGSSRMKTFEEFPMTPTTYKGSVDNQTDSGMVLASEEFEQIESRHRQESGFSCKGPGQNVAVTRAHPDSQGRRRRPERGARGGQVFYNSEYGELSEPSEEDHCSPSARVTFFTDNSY
Sequence of Hepatocyte growth factor receptor (P08581 whole entry): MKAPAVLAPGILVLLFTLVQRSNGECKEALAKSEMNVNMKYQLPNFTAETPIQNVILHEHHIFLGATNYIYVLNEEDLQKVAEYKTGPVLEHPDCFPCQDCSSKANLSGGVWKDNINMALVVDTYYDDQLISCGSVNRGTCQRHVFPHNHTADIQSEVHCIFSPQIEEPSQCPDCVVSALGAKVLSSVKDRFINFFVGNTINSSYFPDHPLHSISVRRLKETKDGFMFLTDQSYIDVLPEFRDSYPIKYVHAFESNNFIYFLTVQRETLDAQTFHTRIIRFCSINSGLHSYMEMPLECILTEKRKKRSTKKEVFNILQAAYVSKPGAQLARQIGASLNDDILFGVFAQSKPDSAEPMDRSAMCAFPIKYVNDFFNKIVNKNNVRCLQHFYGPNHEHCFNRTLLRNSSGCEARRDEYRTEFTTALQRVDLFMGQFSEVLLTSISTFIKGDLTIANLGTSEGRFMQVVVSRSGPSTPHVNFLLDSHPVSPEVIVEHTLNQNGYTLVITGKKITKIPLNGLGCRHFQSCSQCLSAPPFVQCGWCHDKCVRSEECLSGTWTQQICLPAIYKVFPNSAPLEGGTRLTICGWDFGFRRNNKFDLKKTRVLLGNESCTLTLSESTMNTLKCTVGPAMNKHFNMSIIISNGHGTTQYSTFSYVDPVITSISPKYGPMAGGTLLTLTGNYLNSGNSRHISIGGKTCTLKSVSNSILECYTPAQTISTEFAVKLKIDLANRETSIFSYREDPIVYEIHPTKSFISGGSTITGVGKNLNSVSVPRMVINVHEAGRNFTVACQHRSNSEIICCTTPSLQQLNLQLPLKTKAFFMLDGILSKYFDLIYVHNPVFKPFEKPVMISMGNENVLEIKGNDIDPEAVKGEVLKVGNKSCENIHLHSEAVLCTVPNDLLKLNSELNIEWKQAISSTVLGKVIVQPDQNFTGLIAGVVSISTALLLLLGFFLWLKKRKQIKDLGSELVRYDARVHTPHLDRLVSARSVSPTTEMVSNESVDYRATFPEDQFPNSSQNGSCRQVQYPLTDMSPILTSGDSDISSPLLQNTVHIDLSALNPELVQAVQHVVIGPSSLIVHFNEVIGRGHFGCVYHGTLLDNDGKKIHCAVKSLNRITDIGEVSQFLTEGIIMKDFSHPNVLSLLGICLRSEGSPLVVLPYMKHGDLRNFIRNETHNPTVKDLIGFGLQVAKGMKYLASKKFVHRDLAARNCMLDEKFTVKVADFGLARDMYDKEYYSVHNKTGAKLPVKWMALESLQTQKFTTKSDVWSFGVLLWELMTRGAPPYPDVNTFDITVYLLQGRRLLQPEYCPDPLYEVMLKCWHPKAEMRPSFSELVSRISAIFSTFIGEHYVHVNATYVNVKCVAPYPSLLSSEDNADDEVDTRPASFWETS

Consider `COc1cc(O)c2c(c1)-c1cc(O)c(O)cc1COC2=O` [Alterlactone], for which the IC50 (on Angiopoietin-1 receptor; in [1]; at Focal adhesion kinase 1; in experiment [2]; on Insulin receptor; in experiment [3]) was more than 34.6 µM throughout. Moreover, the IC50 (in experiment [4]; in experiment [5]; on Aurora kinase B; in [6]; in experiment [7]; in experiment [8]) was more than 34.6 µM throughout. Moreover, the IC50 at Aurora kinase A was more than 34.6 µM.
On to `COc1cc(O)c2c(c1)C1(OC2=O)C(=O)C(=O)CC1C` (centres undefined) [TALAROFLAVONE], for which the IC50 (on Angiopoietin-1 receptor; in experiment [1]; at Focal adhesion kinase 1; in [2]; in experiment [3]; in [4]) was more than 36.2 µM throughout. The IC50 (on Aurora kinase B; in experiment [6]; in [7]; in experiment [8]; on Aurora kinase A) was more than 36.2 µM each time.
